# Experimental data gathered from unrelated publications.
# Compare with care: the assays were run in different laboratories.
# Target: Mitogen-activated protein kinase 10 (MAPK10, Homo sapiens, UniProt P53779)
SMILES,read-out,method,concentration,remaining binding [%]
CN(C)c1nccc(-c2cnc3ncccn23)n1,binding,,1 µM,70
CC1=C(C#N)[C@@H](c2ccc3[nH]nc(C)c3c2)C(C#N)=C(c2ccc(Cl)cc2)N1,cell-free assay,competition with immobilised ligand,1 µM,68.8
CC1CCCN1c1nccc(-c2cnn3ncccc23)n1 (stereo not drawn),binding,,1 µM,79
CC(C)(C)c1ccc(-c2nc(CBr)nn2-c2cccc(O)c2)cc1,cell-free assay,competition with immobilised ligand,10 µM,65
O=C(c1ccc(Nc2ncc(Cl)c(-c3ccc(Cl)s3)n2)cc1)N1CCC(N2CCCC2)CC1,binding,competition with immobilised ligand,1 µM,1.1
O=C(Nc1c[nH]nc1C(=O)NC1CCNCC1)c1cc(F)cc(F)c1,binding,competition with immobilised ligand,1 µM,100
C[C@@H]1CCN(c2nccc(-c3cnn4ncccc34)n2)C1,binding,,1 µM,34
C[C@@H]1CN(c2ccc3ncc(-c4ccc5[nH]nc(C6CC6)c5c4)n3n2)C[C@H](C)O1,binding,competition with immobilised ligand,0.5 µM,52
N[C@@H]1CCN(c2nccc(-c3cnn4ncccc34)n2)C1,binding,,1 µM,52
CCC(=O)N[C@H]1CC[C@@H](C(=O)N(C)c2ccc(-c3nc4ccccc4o3)cc2)C1,cell-free assay,competition with immobilised ligand,1 µM,85
Cc1cnc(Nc2ccc(C(=O)N3CCC(N4CCCC4)CC3)cc2)nc1-c1cc2ccccc2s1,binding,competition with immobilised ligand,1 µM,8.6
CN(C)c1ncc(F)c(-c2cnn3ncccc23)n1,binding,,1 µM,73
O=C1CCc2cc(Nc3cc(OC4CCOCC4)c([N+](=O)[O-])cc3Cl)ccc2N1,cell-free assay,competition with immobilised ligand,1 µM,98
O=C(c1ccc(Nc2ncc(Cl)c(-c3cc4ccccc4s3)n2)cc1)N1CCC(N2CCCC2)CC1,binding,competition with immobilised ligand,1 µM,5.8
COc1ncc2cc3ccccc3nc2c1C#N,cell-free assay,competition with immobilised ligand,5 µM,100
Cc1ccc(-c2cnc([C@@]3(O)CC[C@H](C(=O)O)C(C)(C)C3)s2)cc1Nc1cccc(C(F)(F)F)n1,binding,competition with immobilised ligand,1 µM,37.5
N#Cc1ccccc1CSc1nnc2c(n1)[nH]c1ccccc12,binding,competition with immobilised ligand,10 µM,100
c1cncc(-c2cccc(Nc3nccc(NC4CCCCC4)n3)c2)c1,binding,competition with immobilised ligand,10 µM,51
O=C(O)[C@@H]1[C@@H](Cn2nnc3ccccc3c2=O)CC[C@H]1C(=O)c1ccc(OCCC2CCOCC2)cc1,cell-free assay,competition with immobilised ligand,1 µM,100
CN(C)c1nccc(-c2cnn3ncccc23)n1,binding,,1 µM,49
CN(C)C(=O)Cn1cc(-c2nc([C@@](C)(c3ccc(-c4cnc(N)nc4)cc3)C3CC3)no2)cn1,cell-free assay,competition with immobilised ligand,1 µM,94
COc1cnc(Nc2cccc(S(N)(=O)=O)c2)nc1N1CCN(c2ccccc2)CC1,binding,competition with immobilised ligand,1 µM,83
CO[C@H]1CC[C@H](CNc2ccc(S(=O)(=O)NC(=O)c3ccc(N4CCN(CC5=C(c6ccc(Cl)cc6)CC(C)(C)CC5)CC4)cc3Oc3cnc4[nH]ccc4c3)cc2[N+](=O)[O-])CC1,cell-free assay,competition with immobilised ligand,1 µM,77
FC(F)(F)Oc1cccc(-c2cnc3ccc(-c4ccncc4)nn23)c1,cell-free assay,competition with immobilised ligand,5 µM,65
